Reference: ChEMBL document CHEMBL3351277, “Discovery and structure-activity relationship studies of irreversible benzisothiazolinone-based inhibitors against Staphylococcus aureus sortase A transpeptidase” (Bioorg Med Chem, 2014)
Values after ≈ are worked out from the molar mass of the structure shown. Active and inactive are the calls of the source. The calls are words filed in the database; no cut-off is given here.

Experiments:
Escherichia coli = assay: Antibacterial activity against Escherichia coli ATCC 25922 after 24 hrs by broth dilution method; format: functional; conditions: ATCC 25922, 24 h
How it was run: (§1)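 Broth microdilution, 0.1–500 µg/mL in Mueller Hinton broth for S. aureus and S. epidermidis and Luria Bertani broth for E. coli. Inoculum was log-phase culture at OD600 0.1, incubated 24 h at 37 °C, with growth read as A600. Triplicates, repeated three times.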

[1] = Cytotoxicity against Swiss mouse NIH/3T3 cells after 48 hrs by MTT assay; format: cell-based; conditions: NIH3T3, 48 h
How it was run: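 NIH 3T3 fibroblasts were seeded in DMEM with 10% FCS and rested 24 h, then exposed to graded compound concentrations for 48 h. Medium was replaced with phenol-red-free medium plus 1 mM MTT for 3 h, then 1% SDS–HCl was added for 4 h. A570 was read. IC50 was the 50% proliferation inhibition versus untreated control, from nonlinear dose–response regression.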

Sortase A = molecular target: T1, Sortase A (Staphylococcus aureus, UniProt Q9S446); assay: Inhibition of Staphylococcus aureus sortase A using dabcyl-QALPETGEE-edans as substrate incubated for 1 hr prior to substrate addition measured at 1 min interval for 1 hr by FRET analysis
T1 sequence (Q9S446 whole entry): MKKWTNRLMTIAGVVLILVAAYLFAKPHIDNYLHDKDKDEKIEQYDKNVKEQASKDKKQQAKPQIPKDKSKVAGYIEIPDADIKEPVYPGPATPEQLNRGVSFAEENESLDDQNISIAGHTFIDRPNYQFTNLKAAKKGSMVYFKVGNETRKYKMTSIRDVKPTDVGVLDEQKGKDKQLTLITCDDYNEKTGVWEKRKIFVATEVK
How it was run: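 Recombinant S. aureus SrtA catalytic domain (residues 1–59 deleted, C-terminal His6; E. coli BL21(DE3), Ni-NTA then gel filtration), 10 µM, preincubated 1 h at 37 °C with increasing inhibitor concentrations in 50 mM Tris-HCl pH 7.5, 5 mM CaCl2, 150 mM NaCl; then 20 µM substrate added. Fluorescence (ex 350/em 495 nm) read each minute for 1 h; progress curves constructed for IC50.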

[2] = tested on: Staphylococcus epidermidis; assay: Antibacterial activity against Staphylococcus epidermidis ATCC 12228 after 24 hrs by broth dilution method; format: functional; conditions: ATCC 12228, 24 h; how it was run: as §1
Staphylococcus aureus = assay: Antibacterial activity against Staphylococcus aureus ATCC 25904 after 24 hrs by broth dilution method; format: functional; conditions: ATCC 25904, 24 h; how it was run: as §1
[3] = molecular target: T2, Sortase A (Staphylococcus aureus) (UniProt Q9S446); assay: Irreversible binding affinity to Staphylococcus aureus sortase A by 15N-1H HSQC NMR spectroscopy
T2 sequence (whole entry): T1 sequence (Q9S446 whole entry)
How it was run: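 2D 15N–1H HSQC used 15N-labelled SrtAΔN59-6His (E. coli BL21(DE3), M9 with 15N-ammonium) at 0.3 mM. Buffer was 20 mM sodium acetate, 50 mM NaCl, 10 mM CaCl2, pH 6.0, 6% D2O. Inhibitor (100 mM stock in DMSO-d6) was added stepwise with a spectrum after each addition. Reversibility was checked by HSQC after dialysis against NMR buffer (100-fold dilution).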

| SMILES | MIC (Escherichia coli) [µM] | IC50 [1] [µM] | IC50 (Sortase A; read-out: IC50) [µM] | MIC [2] [µM] | MIC (Staphylococcus aureus) [µM] | IC50 (Sortase A) | Activity [3] |
| --- | --- | --- | --- | --- | --- | --- | --- |
| O=C(CCn1sc2ccccc2c1=O)NNC(=O)C12CC3CC(CC(C3)C1)C2 | > 1250 | 12.2 | 4.22 | 10 (≈ 4 µg/mL) | 20 (≈ 8 µg/mL) | – | – |
| COC(=O)C12CC3CC(CC(NC(=O)CCn4sc5ccccc5c4=O)(C3)C1)C2 | > 1210 | 12.1 | 5.08 | 19.3 (≈ 8 µg/mL) | 38.6 (≈ 16 µg/mL) | – | – |
| O=C(CCn1sc2ccccc2c1=O)NC12CC3CC(CC(O)(C3)C1)C2 | > 1340 | 7.13 | 6.44 | 85.9 (≈ 32 µg/mL) | 43 (≈ 16 µg/mL) | – | – |
| O=C(Cn1sc2ccccc2c1=O)NNC(=O)C12CC3CC(CC(C3)C1)C2 | > 1300 | 14.4 | 3.8 | 10.4 (≈ 4 µg/mL) | 41.5 (≈ 16 µg/mL) | – | – |
| O=C(CCn1sc2ccccc2c1=O)NC12CC3CC(CC(C3)C1)C2 | > 1400 | 5.95 | 3.81 | 5.61 (≈ 2 µg/mL) | 22.4 (≈ 8 µg/mL) | – | – |
| CC12CC3(C)CC(O)(C1)CC(NC(=O)Cn1sc4ccccc4c1=O)(C2)C3 | > 1290 | 1.33 | 3.87 | 20.7 (≈ 8 µg/mL) | 20.7 (≈ 8 µg/mL) | – | – |
| O=C(CCn1sc2cccc(F)c2c1=O)NC12CC3CC(CC(C3)C1)C2 | > 1340 | 0.9 | 4.01 | 10.7 (≈ 4 µg/mL) | 85.5 (≈ 32 µg/mL) | – | – |
| CC12CC3CC(C)(C1)CC(NC(=O)Cn1sc4ccccc4c1=O)(C3)C2 | > 1350 | 4.09 | 4.99 | 43.2 (≈ 16 µg/mL) | 86.4 (≈ 32 µg/mL) | – | – |
| COC(=O)C12CC3CC(CC(NC(=O)CCn4sc5cccc(F)c5c4=O)(C3)C1)C2 | > 1160 | 8.02 | 5.06 | 18.5 (≈ 8 µg/mL) | 37 (≈ 16 µg/mL) | – | – |
| O=C(CCn1sc2cccc(F)c2c1=O)NNC(=O)C12CC3CC(CC(C3)C1)C2 | > 1200 | 1.67 | 3.39 | 19.2 (≈ 8 µg/mL) | 38.3 (≈ 16 µg/mL) | – | – |
| O=C(CN1Cc2ccccc2C1=O)NC12CC3CC(CC(C3)C1)C2 | > 1540 | 263 | – | > 1540 | > 1540 | Not Active | – |
| Cl.NC12CC3CC(CC(C3)C1)C2 [AMANTADINE HYDROCHLORIDE] | > 2660 | 2290 | – | > 2660 | > 2660 | Not Active | – |
| CC12CC3(C)CC(O)(C1)CC(NC(=O)CCn1sc4cccc(F)c4c1=O)(C2)C3 | > 1190 | 2.17 | 3.96 | 38.2 (≈ 16 µg/mL) | 38.2 (≈ 16 µg/mL) | – | – |
| O=C(O)CCn1sc2ccccc2c1=O | 71.7 (≈ 16 µg/mL) | 21.8 | 12.8 | 287 (≈ 64 µg/mL) | 287 (≈ 64 µg/mL) | – | – |
| CC12CC3CC(C)(C1)CC(NC(=O)CCn1sc4ccccc4c1=O)(C3)C2 | > 1300 | 4.23 | 4.62 | 20.8 (≈ 8 µg/mL) | 20.8 (≈ 8 µg/mL) | – | – |
| O=C(Cn1sc2ccccc2c1=O)NC12CC3CC(CC(C3)C1)C2 | > 1500 | 1.27 | 6.11 | 1.46 (≈ 0.5 µg/mL) | 2.92 (≈ 1 µg/mL) | – | Active |
| O=C(CCn1sc2cccc(F)c2c1=O)NC12CC3CC(CC(O)(C3)C1)C2 | > 1280 | 1.34 | 6.26 | 164 (≈ 64 µg/mL) | 164 (≈ 64 µg/mL) | – | – |
| C=CS(=O)(=O)c1ccccc1 [(ETHENYLSULFONYL)BENZENE] | > 2960 | 7.91 | – | > 2960 | > 2960 | – | – |
| CC12CC3CC(C)(C1)CC(NC(=O)CCn1sc4cccc(F)c4c1=O)(C3)C2 | > 1240 | 9.89 | 4.07 | 2.48 (≈ 0.998 µg/mL) | 39.7 (≈ 16 µg/mL) | – | – |
| COC(=O)C12CC3CC(CC(N)(C3)C1)C2.Cl | > 2030 | 2290 | – | > 2030 | > 2030 | Not Active | – |
| CC12CC3(C)CC(O)(C1)CC(NC(=O)CCn1sc4ccccc4c1=O)(C2)C3 | > 1250 | 7.52 | 7.06 | 40 (≈ 16 µg/mL) | 40 (≈ 16 µg/mL) | – | – |
| CN(C)CCC(=O)c1ccc(Cl)c(Cl)c1 | > 1770 | 9.71 | 16.9 | 56.6 (≈ 13.9 µg/mL) | 113 (≈ 27.9 µg/mL) | – | – |
